Assay results taken from ChEMBL document CHEMBL4765342, “Substituted benzothiophene and benzofuran derivatives as a novel class of bone morphogenetic Protein-2 upregulators: Synthesis, anti-osteoporosis efficacies in ovariectomized rats and a zebrafish model, and ADME properties” (Eur J Med Chem, 2020).

Assays:
[1] = Toxicity in BALB/c mouse assessed as convulsion at 50 to 100 mg/kg, ig administered for 14 days; assay type: organism-based; conditions: in vivo, po, 336 h, dose 50-100 mg/kg, time 14 day
Summary of the method: (§1)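 BALB/c mice, 10 per group, gavaged daily for 14 days at 50 or 100 mg/kg; blank control group included. Hair, behaviour and neurological signs (fremitus, convulsion, spasm, gait disturbance) were observed. At day 14, mice were weighed and given routine blood tests and serum biochemistry (ALT, AST, urea, creatinine; n = 10). Liver and kidney were examined on paraffin-embedded histology sections.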

[2] = Toxicity in BALB/c mouse assessed as fremitus at 50 to 100 mg/kg, ig administered for 14 days; assay type: organism-based; conditions: in vivo, po, 336 h, dose 50-100 mg/kg, time 14 day; summary of the method: as §1
[3] = Toxicity in BALB/c mouse assessed as effect on body weight at 50 to 100 mg/kg, ig administered for 14 days; assay type: organism-based; conditions: in vivo, po, 336 h, dose 50-100 mg/kg, time 14 day; summary of the method: as §1
[4] = Toxicity in BALB/c mouse assessed as effect on hair at 50 to 100 mg/kg, ig administered for 14 days; assay type: organism-based; conditions: in vivo, po, 336 h, dose 50-100 mg/kg, time 14 day; summary of the method: as §1
[5] = Oral bioavailability in Sprague-Dawley rat at 10 mg/kg by LC-MS/MS analysis; assay type: ADME, organism-based; conditions: in vivo
Summary of the method: (§2)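 SD rats dosed iv or intragastrically. Plasma (50 µL) was mixed with diclofenac internal standard (50 ng/mL, 300 µL), vortexed, centrifuged at 4 °C, and the supernatant analysed by LC/MS/MS against spiked standard and QC curves. Noncompartmental parameters calculated; mean ± SD, n = 3 (bioavailability excepted).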

[6] = AUC (0 to infinity) in Sprague-Dawley rat at 10 mg/kg, po by LC-MS/MS analysis; assay type: ADME, organism-based; design: route oral, time infinity, dose 10 mg/kg; conditions: in vivo
Summary of the method: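 The acid metabolite of the parent ester was dosed directly to Sprague-Dawley rats, iv or intragastrically (n=3). Plasma (50 µL) was spiked with 5 µL DMSO, extracted with 300 µL acetonitrile containing 50 ng/mL diclofenac internal standard, then vortexed and centrifuged at 4 °C. Supernatant was quantified by LC/MS/MS against plasma calibration standards and QCs. AUC came from noncompartmental analysis.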

[7] = Cmax in Sprague-Dawley rat at 10 mg/kg, po by LC-MS/MS analysis; assay type: ADME, organism-based; design: route oral, dose 10 mg/kg; conditions: in vivo; summary of the method: as §2
[8] = AUC (0 to t) in Sprague-Dawley rat at 10 mg/kg, po by LC-MS/MS analysis; assay type: ADME, organism-based; design: dose 10 mg/kg; conditions: in vivo
[9] = Tmax in Sprague-Dawley rat at 10 mg/kg, po by LC-MS/MS analysis; assay type: ADME, organism-based; conditions: in vivo; summary of the method: as §2
[10] = MRT in Sprague-Dawley rat at 2 mg/kg, iv by LC-MS/MS analysis; assay type: ADME, organism-based; conditions: in vivo; summary of the method: as §2
[11] = Half life in Sprague-Dawley rat at 2 mg/kg, iv by LC-MS/MS analysis; assay type: ADME, organism-based; conditions: in vivo; summary of the method: as §2
[12] = Toxicity in Kunming mouse assessed as organism death administered orally for 3 days and observed for 17 days starting from drug administration; conditions: in vivo, po, 408 h, time 17 day
[13] = Apparent permeability across apical to basolateral side in human Caco-2 cells at 10 uM incubated for 2 hrs LC-MS/MS analysis; assay type: ADME, cell-based; conditions: Caco-2
Summary of the method: (§3)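 Caco-2 monolayers, apical to basolateral direction. Plates preincubated 30 min at 37 °C, then exposed to 10 µM compound for 2 h at 37 °C without shaking. Donor and receiver samples were quenched, centrifuged and measured by LC/MS/MS, in duplicate. Papp calculated from receiver concentration, area and time. Monolayer integrity checked by TEER and by Lucifer yellow leakage (30 min, 37 °C, ex 485/em 530 nm).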

[14] = Permeability across apical to basolateral side in human Caco-2 cells assessed as transepithelial electrical resistance at 10 uM incubated for 2 hrs LC-MS/MS analysis; assay type: ADME, cell-based; conditions: caco-2, 2 h; summary of the method: as §3
[15] = Permeability across apical to basolateral side in human Caco-2 cells assessed as […] yellow leakage at 10 uM incubated for 2 hrs LC-MS/MS analysis; assay type: ADME, cell-based; conditions: caco-2, 2 h; summary of the method: as §3
[16] = molecular target: Cytochrome P450 3A4 (Homo sapiens, UniProt P08684); assay: Inhibition of CYP3A4 in human liver microsomes using midazolam as substrate incubated for 5 mins followed by NADPH addition and measured after 20 mins by LC-MS/MS analysis; assay type: ADME
Summary of the method: (§4)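 Human liver microsomes at 0.2 mg/mL mixed with probe substrates, preincubated 5 min at 37 °C. Reaction started with NADPH and run 20 min at 37 °C in a shaking bath. Quenched, held at -20 °C for 1 h, centrifuged, and the supernatant analysed by LC/MS/MS. Assay validated with specific inhibitors for each isoform.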

[17] = molecular target: Cytochrome P450 2C19 (Homo sapiens, UniProt P33261); assay: Inhibition of CYP2C19 in human liver microsomes using omeprazole as substrate incubated for 5 mins followed by NADPH addition and measured after 20 mins by LC-MS/MS analysis; assay type: ADME; summary of the method: as §4
[18] = Toxicity in BALB/c mouse assessed as gait disturbance at 50 to 100 mg/kg, ig administered for 14 days; assay type: organism-based; conditions: in vivo, po, 336 h, dose 50-100 mg/kg, time 14 day; summary of the method: as §1
[19] = Toxicity in BALB/c mouse assessed as effect on behavioral change at 50 to 100 mg/kg, ig administered for 14 days; assay type: organism-based; conditions: in vivo, po, 336 h, dose 50-100 mg/kg, time 14 day; summary of the method: as §1
[20] = Toxicity in BALB/c mouse assessed as hepatocyte nucleus mitosis at 50 to 100 mg/kg, ig administered for 14 days; assay type: organism-based; conditions: in vivo, po, 336 h, dose 50-100 mg/kg, time 14 day; summary of the method: as §1
[21] = Toxicity in BALB/c mouse assessed as effect on liver megakaryocyte at 50 to 100 mg/kg, ig administered for 14 days; assay type: organism-based; conditions: in vivo, po, 336 h, dose 50-100 mg/kg, time 14 day; summary of the method: as §1
[22] = Toxicity in BALB/c mouse assessed as necrosis in renal tubular epithelial cells at 50 to 100 mg/kg, ig administered for 14 days; assay type: organism-based; conditions: in vivo, po, 336 h, dose 50-100 mg/kg, time 14 day
Summary of the method: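 BALB/c mice, 10 per group: untreated blank group plus low (50 mg/kg) and high (100 mg/kg) dose groups, intragastric once daily for 14 days. Hair, behaviour and neurological signs monitored throughout. At day 14 mice were weighed and dissected. Kidney and liver tissue was fixed in 3 mm pieces, dehydrated through graded alcohol, cleared in xylene, embedded in paraffin, sectioned and examined histopathologically.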

[23] = Hepatotoxicity in BALB/c mouse assessed as effect on serum AST level at 50 to 100 mg/kg, ig administered for 14 days; assay type: toxicity, organism-based; conditions: in vivo, po, 336 h, dose 50-100 mg/kg, time 14 day; summary of the method: as §1
[24] = Renal toxicity in BALB/c mouse assessed as effect on serum urea level at 50 to 100 mg/kg, ig administered for 14 days; assay type: organism-based; conditions: in vivo, po, 336 h, dose 50-100 mg/kg, time 14 day; summary of the method: as §1
[25] = in vitro; conditions: human, liver microsomes
[26] = in vitro; conditions: human, liver microsomes; remark: listed apart in the source

Chain of Cytochrome P450 2C19 (P33261 whole entry): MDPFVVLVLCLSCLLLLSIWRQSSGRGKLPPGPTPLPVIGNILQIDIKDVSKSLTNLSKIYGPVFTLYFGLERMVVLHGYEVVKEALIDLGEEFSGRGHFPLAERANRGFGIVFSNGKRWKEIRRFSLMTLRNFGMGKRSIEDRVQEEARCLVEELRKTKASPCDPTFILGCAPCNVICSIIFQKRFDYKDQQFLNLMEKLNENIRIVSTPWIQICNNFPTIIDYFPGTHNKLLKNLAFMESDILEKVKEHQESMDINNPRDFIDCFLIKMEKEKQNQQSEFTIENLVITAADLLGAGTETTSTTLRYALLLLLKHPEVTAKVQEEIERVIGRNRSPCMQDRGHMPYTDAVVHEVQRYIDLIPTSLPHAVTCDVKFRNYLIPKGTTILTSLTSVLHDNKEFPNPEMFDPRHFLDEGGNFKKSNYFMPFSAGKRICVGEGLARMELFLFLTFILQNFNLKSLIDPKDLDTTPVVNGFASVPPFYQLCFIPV
Chain of Cytochrome P450 3A4 (P08684 whole entry, canonical isoform): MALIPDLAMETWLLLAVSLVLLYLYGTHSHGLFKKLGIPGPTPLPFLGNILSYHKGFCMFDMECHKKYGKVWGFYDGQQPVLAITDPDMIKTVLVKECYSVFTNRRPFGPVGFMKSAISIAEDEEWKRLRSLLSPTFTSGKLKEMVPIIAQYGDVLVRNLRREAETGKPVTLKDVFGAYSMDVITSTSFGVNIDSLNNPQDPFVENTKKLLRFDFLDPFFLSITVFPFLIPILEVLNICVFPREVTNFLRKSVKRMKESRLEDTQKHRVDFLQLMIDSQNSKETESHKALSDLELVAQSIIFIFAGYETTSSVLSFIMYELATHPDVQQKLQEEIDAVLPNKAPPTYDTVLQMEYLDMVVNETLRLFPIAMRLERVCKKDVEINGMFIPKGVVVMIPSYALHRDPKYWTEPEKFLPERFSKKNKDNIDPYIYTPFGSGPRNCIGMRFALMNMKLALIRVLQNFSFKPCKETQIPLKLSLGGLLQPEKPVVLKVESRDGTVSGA

With `COc1ccc2cc(C(=O)NCCN(C)C)oc2c1.CS(=O)(=O)O` the Activity [1] was “Non-Toxic”, the Activity [2] was “Non-Toxic” and the Activity [3] was “Non-Toxic”. For the same compound, the Activity [4] was “Non-Toxic”, the bioavailability [5] was 83.1% and the AUC(0-inf) [6] was 286 ng·h/mL. The Cmax [7] was 54.2 ng/mL, the AUC(0-t) [8] was 278 ng·h/mL and the Tmax [9] was 0.5 h. The MRT [10] was 2.85 h, the half-life [11] was 2.52 h and the LD50 [12] was greater than 500 mg/kg/day. For the same compound, the Papp A→B at 2 h, 10 µM [13] was 9.34 ×10⁻⁶ cm/s, the Activity [14] was 341 Ω·cm² and the Activity [15] was 0.158%. The IC50 [16] was greater than 10 µM, the IC50 [17] was greater than 10 µM and the Activity [18] was “Non-Toxic”. The Activity [19] was “Non-Toxic”, the Activity [20] was “Toxic” and the Activity [21] was “Toxic”. The Activity [22] was “Toxic”, the Activity [23] was “Non-Toxic” and the Activity [24] was “Non-Toxic”. For the same compound, the half-life at 0.5 h, 100 µM [25] was 1.72 h and the microsomal CLint at 0.5 h, 100 µM [26] was 6.73 µL/min/mg.
